# Screens deposited in PubChem by several laboratories.
# TAG inh: inhibitors of triacylglycerol accumulation, primary screen, cell-based, uHTS, fluorescence, H9c2; H9c2 cells, Nile Red lipid (TAG) fluorescence; cells loaded with 200 µM oleic acid; inhibition, % at 12.5 µM; actives 0.66% (n = 230,000); AID 651582, 2012;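 active means pattern-corrected inhibition of lipid staining of at least 50% with the nuclear-stain viability signal not falling by more than 50%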;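 further: 0% = DMSO wells and 100% = triacsin C control wells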
# Rev-erbA mod: modulators of Rev-erb alpha DNA binding, primary screen, biochemical, FITC-DNA, fluorescence polarization, uHTS; Nuclear receptor subfamily 1 group D member 1 (Homo sapiens), P20393; Rev-erbα–FITC-DNA binding, 90 min; activity, % at 10 µM; actives 0.79% (n = 370,000);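 active means activity above about 14%, limit read from the data; passing the limit was not always enough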;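 further: 0% = DMSO wells with 35 nM protein and 100% = DMSO wells with 750 nM protein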
# Target sequence (P20393 whole entry, looked up): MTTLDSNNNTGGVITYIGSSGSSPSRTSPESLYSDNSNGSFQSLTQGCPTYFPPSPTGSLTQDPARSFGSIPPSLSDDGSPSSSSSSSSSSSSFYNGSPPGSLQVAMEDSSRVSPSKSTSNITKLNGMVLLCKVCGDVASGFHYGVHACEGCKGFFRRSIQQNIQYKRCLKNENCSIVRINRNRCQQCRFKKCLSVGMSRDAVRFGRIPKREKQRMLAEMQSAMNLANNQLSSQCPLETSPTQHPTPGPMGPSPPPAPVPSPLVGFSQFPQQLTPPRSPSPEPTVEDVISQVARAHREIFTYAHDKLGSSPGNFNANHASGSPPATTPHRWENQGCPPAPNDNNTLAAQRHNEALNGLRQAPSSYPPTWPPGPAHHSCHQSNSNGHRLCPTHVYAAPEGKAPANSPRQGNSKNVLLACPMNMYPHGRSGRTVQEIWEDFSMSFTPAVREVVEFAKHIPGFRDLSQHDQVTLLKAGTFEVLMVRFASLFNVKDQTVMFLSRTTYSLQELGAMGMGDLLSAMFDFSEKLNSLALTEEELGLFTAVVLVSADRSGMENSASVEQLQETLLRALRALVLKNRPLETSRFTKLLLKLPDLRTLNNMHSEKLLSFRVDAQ
# PG9 Ab binder: binders of HIV-1 gp120 antibody PG9, primary screen, biochemical, TR-FRET; HIV-1 gp120 / PG9 antibody interaction; TR-FRET gp120-PG9 antibody binding; inhibition, % at 6.7 µM; actives 0.43% (n = 360,000); AID 624416, 2012; in the data active means inhibition above about 8.5%
# T cruzi inh: inhibitors of intracellular T. cruzi growth, primary screen, luminescence, NIH3T3 host cells; T. cruzi beta-gal in NIH3T3, 90 h; inhibition, % (no concentration beside the values); actives 1.4% (n = 300,000);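 active means mean inhibition across valid replicates above about 55%, limit read from the data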;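 further: signal also drops with host cell toxicity which is not excluded here; 0% = plate median of DMSO wells and 100% = zero luminescence signal; higher percent means less beta-gal luminescence so fewer parasites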
#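 Test system: β-gal T. cruzi (Tulahuen C4) inside NIH/3T3 cells / Quantity: 5,000 cells/well / Measured by: luminescence from GalScreen with 0.05% NP40, read after 60 min / Medium: DMEM plus 2% FBS / Measure: parasite load inhibition, % / Reagent: Tulahuen C4 trypomastigotes, 5000/well / Schedule: co-culture of at least 90 h after 3 h attachment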
# hiPSC survival: enhancers of single-cell hiPSC survival, primary screen, ATPlite luminescence; 100% = ROCK inhibitor wells, 0% = DMSO; actives 0.044% (n = 360,000); survival enhancement, % at 20 µM; in the data active means survival enhancement above about 18%;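 further: cells exposed to compounds for 16 hours before the ATP read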
# MIN6 prolif: inducers of MIN6 beta-cell proliferation, primary screen, ATP luminescence, uHTS | MIN6 cells proliferation, ATPlite luminescence, 48 h; cells starved in 0.2% serum; 100% = growth in 10% serum | proliferation, % at 10 µM | actives 0.29% (n = 330,000);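 active means compounds whose signal lies at least 3.5 SD above the mean of all wells on their plate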;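 further: 0% = DMSO-treated cells in low-serum medium and 100% = 10% serum control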
# PG9 bind confirm: binders of anti-gp120 antibody PG9, confirmation, biochemical, TR-FRET | shares compounds with PG9 Ab binder | TR-FRET PG9 antibody binding | inhibition, % at 6.7 µM | actives 90% (n = 1,500) | AID 651571, 2012; in the data active means inhibition above about 9%
# PGV04 Ab binding: binders of control antibody PGV04, counter-screen for PG9 antibody binder project, biochemical, TR-FRET, distinct HIV envelope site | inhibition, % at 6.7 µM | AID 651604, 2012 | TR-FRET PGV04 antibody-gp120 binding | actives 95% (n = 1,500) | shares compounds with PG9 Ab binder; in the data active means inhibition above about 9.5%
# PG9 bind DR: small-molecule binders of antibody PG9, dose response, biochemical, TR-FRET, HIV-1 gp120 antibody | shares compounds with PG9 Ab binder | TR-FRET PG9 antibody-gp120 binding inhibition | IC50, µM | 95 tested, under 10 active; in the data active means IC50 below about 10 µM
# PGV04 DR counter: binders of control antibody PGV04, dose response, counter-screen for PG9 antibody binder project, biochemical, TR-FRET, distinct HIV envelope site | shares compounds with PG9 Ab binder | TR-FRET binding to control antibody PGV04 | IC50, µM | actives 20% (n = 95) | AID 651937, 2012
# PG126 binding DR: binders of control antibody PG126, dose response, counter-screen for PG9 antibody binder project, biochemical, TR-FRET, distinct HIV envelope site | shares compounds with PG9 Ab binder | TR-FRET binding to antibody PG126, counterscreen | IC50, µM | actives 20% (n = 95) | AID 651939, 2012
# Rev-erbA confirm: modulators of Rev-erb alpha DNA binding, confirmation, biochemical, FITC-DNA, fluorescence polarization, single point; shares compounds with Rev-erbA mod; 90 min; activation, % at 25 µM; actives 61% (n = 3,000); AID 1259319, 2017;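 active means activation at or above a set limit, or at least 3 SD above the negative control mean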;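 further: 0% = 35 nM protein with DMSO and 100% = 750 nM protein high control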
# RORg DNA counter: modulation of RORgamma DNA binding, dose response, counter-screen for Rev-erb alpha modulator project, biochemical, fluorescence polarization, FITC-DNA. shares compounds with Rev-erbA mod. purified RORgamma protein-FITC-DNA binding. IC50, µM. actives 8% (n = 910). AID 1259320, 2017;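 active means Compounds whose fitted half-maximal concentration for disrupting protein-DNA binding is below 10 micromolar; the record names Rev-erb in its text, so the target is in doubt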
# Active calls of the source: *; i = inactive; . = not tested or not shown. In the library only some 2.9% were active in any assay of this set; here they are far more common. Unless noted, no stated cut-off is given here; in the data, active means IC50 below about 9 µM; inactive means the rest.
SMILES,TAG inh,Rev-erbA mod,PG9 Ab binder,T cruzi inh,hiPSC survival,MIN6 prolif,PG9 bind confirm,PGV04 Ab binding,Rev-erbA confirm,others
COc1ccccc1NS(=O)(=O)c1cc(N=N/C(C(=O)Nc2ccc(Cl)cc2)=C(/C)O)ccc1C,-5,9,-1,.,0,-3,.,.,.,
CCOC(=O)c1c(C)[nH]sc1=S,-12,5,17*,-11,-3,0,9.3*,8,.,PG9 bind DR=>67;PGV04 DR counter=i;PG126 binding DR=i
COc1ccc(CC(=O)Nc2ccc(-c3cn4cccc(C)c4n3)cc2)cc1OC,32,-6,-1,21,1,1,.,.,.,
CN(C)c1ccc(NC(=O)c2ccc(N3CCOCC3)nc2)cc1,-5,3,-19,41,0,-2,.,.,.,
COCCCNC(=O)CNC(=O)c1nn(-c2ccc(OC)cc2OC)c(=O)c2ccccc12,.,2,-1,13,0,-2,.,.,.,
CCOC(=O)CSc1nc(N)c(C#N)c(-c2ccc(OC)cc2)c1C#N,17,76*,63*,-5,1,-2,68*,23*,55*,PG9 bind DR=7.6*;PGV04 DR counter=6.1*;PG126 binding DR=7*
CC(=O)c1cccc(NC(=O)c2cccc(N3C(=O)c4ccccc4C3=O)c2)c1,.,-10,22*,-7,1,-1,25*,22*,.,PG9 bind DR=i;PGV04 DR counter=i;PG126 binding DR=i
Cc1ccc(OCC(=O)NC(=S)Nc2cccc(NC(=O)c3ccccc3)c2)cc1,.,2,-1,-1,0,0,.,.,.,
COc1ccc2cc(C)c(SCC(=O)Nc3cc(C)on3)nc2c1,.,109*,34*,17,-1,-3,46*,64*,33*,RORg DNA counter=i
COc1cccc(N2CCN(c3ccc(S(=O)(=O)N4CCN(C)CC4)cc3[N+](=O)[O-])CC2)c1,2,2,-3,.,0,-1,.,.,.,
Brc1cc(Br)c2nc3c(cc2c1)CCC3,.,33*,52*,3,0,0,58*,66*,23*,
Cc1ccccc1N/N=C/c1sc(=O)n(Cc2cccc(C(=O)O)c2)c1Cl,3,2,-2,-9,0,-4,.,.,.,
Cn1c(=O)c2cc(NC(=S)NC3CC3)ccc2n1Cc1ccccc1,5,-5,-1,.,0,.,.,.,.,
CC1=CC(=C(C#N)C#N)C=C(C)N1CCN1CCN(C(=O)Nc2cccc(Cl)c2)CC1,19,15,12*,12,-1,0,17*,26*,.,
Cc1ccc2cc(C#N)c(SCC(=O)NNC(=O)Cc3ccccc3)nc2c1,.,52*,20*,.,-2,.,38*,41*,44*,RORg DNA counter=>40
CCOC(=O)N1CCC(NC(=O)c2ccc3c(c2)sc2nc(-c4ccccc4)cn23)CC1,16,63*,21*,.,9,-5,21*,38*,41*,
CN(C)/C=N/c1c(C#N)cnn1-c1ccc(C(F)(F)F)cn1,.,-5,-1,.,0,0,.,.,.,
O=C(Cn1nnc2c(cnn2-c2ccc(F)cc2)c1=O)Nc1ccccc1C(F)(F)F,21,17,11*,4,0,-1,14*,20*,.,
COc1ccccc1NC(=O)c1sc2ncn(Cc3cccc4ccccc34)c(=O)c2c1C,.,117*,13*,46,-2,-4,11*,24*,49*,RORg DNA counter=i
CN(C)CCCn1c(SCC(=O)N2CC(=O)Nc3ccccc32)nc2ccccc2c1=O,13,-4,-2,25,0,-1,.,.,.,
S=C(Nc1ccc(Cl)cc1)NC1CCCCC1,-9,-2,0,-5,0,-1,.,.,.,
CC(C)/C=C(/C(=O)c1ccc(Cl)cc1Cl)n1cncn1,.,3,-1,26,-1,-5,.,.,.,
CCOC(=O)c1c(-c2ccc(C)cc2)csc1NC(=S)NC(=O)c1ccccc1,-97,1,-4,23,-1,-5,.,.,.,
O=c1sc(N2CCN(c3ccc(F)cc3)CC2)nc2ccsc12,28,146*,23*,27,1,5,57*,83*,96*,RORg DNA counter=>40
O=C(ON=C1CCSCC1)c1ccccc1,9,5,1,-13,1,-2,.,.,.,
O=C(CCN1C(=O)c2cccc3cccc(c23)C1=O)Nc1ccon1,13,43*,12*,-1,0,3,17*,36*,30*,
CCOC(=O)c1c(-c2ccccc2)csc1NC(=O)/C(C#N)=C/c1ccc(OC)c(OC)c1,-22,11,-2,-19,1,-6,.,.,.,
O=C(CSc1nc2nc3c(cc2c(=O)n1-c1ccccc1)CCCC3)Nc1ccccc1,.,27*,18*,14,5,0,31*,46*,20*,
Cc1onc(-c2ccccc2)c1C(=O)Nc1nc(-c2cc(F)ccc2F)cs1,.,55*,52*,6,4,-1,50*,65*,65*,RORg DNA counter=>40
CCOc1ccc(C(=O)OCC(=O)Nc2cc(C)on2)cc1OCC,.,58*,22*,-7,3,3,4,16*,31*,
